Assay results from ChEMBL document CHEMBL3853327 (J Med Chem, 2016).

Columns and labels:
[1] = Selectivity index, ratio of CC50 for human mock-infected MT4 cells to EC50 for HIV1 3B harboring reverse transcriptase K103N mutant infected in human MT4 cells; assay type: toxicity, cell-based; conditions: MT4 cells (mock-infected for CC50, HIV-1 infected for EC50)
How it was run: (§1)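 Selectivity index is CC50/EC50. CC50 is the concentration that reduces OD540 of mock-infected MT-4 cells by 50% in the 5-day MTT assay. EC50 is the 50% protection from virus-induced cytopathicity, measured in parallel on infected wells.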

[2] = Inhibition of recombinant wild type HIV1 reverse transcriptase using DIG-dUTP/biotin-dUTP/dTTP assessed as suppression of biotin-dUTP incorporation after 1 hr by ELISA; design: species or system Human immunodeficiency virus 1
How it was run: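 Recombinant WT HIV-1 RT in a Roche colorimetric kit: template plus DIG-dUTP, biotin-dUTP and dTTP, ±inhibitor, 1 h at 37 °C. Product captured on streptavidin plate 1 h at 37 °C, anti-DIG-POD 1 h at 37 °C, ABTS developed at 25 °C, read at OD405. IC50 is the concentration inhibiting biotin-dUTP incorporation by 50%.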

[3] = Antiviral activity against HIV2 ROD harboring reverse transcriptase infected in human MT4 cells assessed as protection against virus induced cytotoxicity after 5 days by MTT assay; assay type: functional, cell-based, Human immunodeficiency virus type 2 (ISOLATE ROD); conditions: Human immunodeficiency virus 2, MT4, 120 h
How it was run: (§2)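 MTT cytopathicity assay in MT-4 cells (6 × 10^5 cells/mL). Compounds serially diluted 5-fold in triplicate wells, run in parallel on infected and mock-infected cells. Virus added at 100−300 CCID50 per well. Viability read spectrophotometrically at 540 and 690 nm after 5 days, using the median OD of three wells. EC50 is the concentration giving 50% protection from viral cytopathogenicity.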

[4] = system: Human immunodeficiency virus 1; experiment: Antiviral activity against HIV1 3B harboring reverse transcriptase Y188L mutant infected in human MT4 cells assessed as protection against virus induced cytotoxicity after 5 days by MTT assay; assay type: functional, cell-based; conditions: Human immunodeficiency virus 1, 3B, MT4, 120 h; how it was run: as §2
[5] = Selectivity index, ratio of CC50 for human mock-infected MT4 cells to EC50 for HIV1 3B harboring reverse transcriptase Y181C mutant infected in human MT4 cells; assay type: toxicity, cell-based; conditions: MT4 cells (mock-infected for CC50, HIV-1 infected for EC50); how it was run: as §1
[6] = Selectivity index, ratio of CC50 for human mock-infected MT4 cells to EC50 for HIV1 3B harboring reverse transcriptase E138K mutant infected in human MT4 cells; assay type: toxicity, cell-based; conditions: MT4 cells (mock-infected for CC50, HIV-1 infected for EC50); how it was run: as §1
[7] = Selectivity index, ratio of CC50 for human mock-infected MT4 cells to EC50 for HIV1 3B harboring reverse transcriptase F227L/V106A double mutant infected in human MT4 cells; assay type: toxicity, cell-based; conditions: MT4 cells (mock-infected for CC50, HIV-1 infected for EC50); how it was run: as §1
[8] = system: Human immunodeficiency virus 1; experiment: Potency index, ratio of ETV EC50 to compound EC50 for HIV1 3B harboring reverse transcriptase Y181C mutant infected in human MT4 cells; assay type: functional
[9] = system: Human immunodeficiency virus 1; experiment: Potency index, ratio of ETV EC50 to compound EC50 for HIV1 3B harboring reverse transcriptase E138K mutant infected in human MT4 cells; assay type: functional
[10] = system: Human immunodeficiency virus 1; experiment: Fold resistance, ratio of EC50 for HIV1 3B harboring reverse transcriptase L100I mutant infected in human MT4 cells to EC50 for wild type HIV1 3B harboring reverse transcriptase infected in human MT4 cells; assay type: functional
How it was run: (§3)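 Fold resistance is the EC50 against the mutant HIV-1 strain divided by the EC50 against WT IIIB. Both EC50s come from the MT-4 MTT cytoprotection assay (5-day read, 100−300 CCID50 inoculum).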

[11] = system: Human immunodeficiency virus 1; experiment: Fold resistance, ratio of EC50 for HIV1 3B harboring reverse transcriptase Y181C mutant infected in human MT4 cells to EC50 for wild type HIV1 3B harboring reverse transcriptase infected in human MT4 cells; assay type: functional; how it was run: as §3
[12] = system: Human immunodeficiency virus 1; experiment: Fold resistance, ratio of EC50 for HIV1 3B harboring reverse transcriptase E138K mutant infected in human MT4 cells to EC50 for wild type HIV1 3B harboring reverse transcriptase infected in human MT4 cells; assay type: functional; how it was run: as §3
[13] = system: Human immunodeficiency virus 1; experiment: Fold resistance, ratio of EC50 for HIV1 3B harboring reverse transcriptase F227L/V106A double mutant infected in human MT4 cells to EC50 for wild type HIV1 3B harboring reverse transcriptase infected in human MT4 cells; assay type: functional; how it was run: as §3
[14] = biological target: Human immunodeficiency virus type 1 reverse transcriptase (Human immunodeficiency virus 1, UniProt Q72547, K103N/Y181C); experiment: Inhibition of recombinant HIV1 reverse transcriptase K103N/Y181C double mutant using DIG-dUTP/biotin-dUTP/dTTP assessed as suppression of biotin-dUTP incorporation after 1 hr by ELISA
[15] = system: Human immunodeficiency virus 1; experiment: Fold resistance, ratio of IC50 for recombinant HIV1 reverse transcriptase K103N/Y181C double mutant to IC50 for wild type HIV1 reverse transcriptase
How it was run: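 Ratio of mutant to WT IC50. Recombinant WT and K103N/Y181C RT were assayed with a kit: template plus DIG-dUTP, biotin-dUTP and dTTP, with or without inhibitor, 1 h at 37 °C. Product was captured on streptavidin, detected with anti-DIG-POD and ABTS, and read at 405 nm. IC50 is the concentration inhibiting biotin-dUTP incorporation by 50%.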

[16] = AUMC (0 to t) in Sprague-Dawley rat plasma at 8 mg/kg administered through oral gavage measured at 5 mins to 24 hrs post dosing by LC/MS analysis; assay type: ADME, organism-based; conditions: in vivo
How it was run: (§4)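 Male Sprague-Dawley rats, ten randomly split into two groups (n = 5), single gavage dose of 8 or 16 mg·kg−1 in PEG 400/normal saline (70/30, V/V). Jugular sinus blood into heparinized tubes at 5 min to 24 h; plasma separated at 2200g for 8 min, stored −20 °C. Methanol precipitation with internal standard, LC-MS quantitation against plasma standard curves. Parameters reported as mean ± SD.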

[17] = AUMC (0 to infinity) in Sprague-Dawley rat plasma at 8 mg/kg administered through oral gavage measured at 5 mins to 24 hrs post dosing by LC/MS analysis; assay type: ADME, organism-based; conditions: in vivo; how it was run: as §4
[18] = MRT (0 to t) in Sprague-Dawley rat plasma at 8 mg/kg administered through oral gavage measured at 5 mins to 24 hrs post dosing by LC/MS analysis; assay type: ADME, organism-based; how it was run: as §4
[19] = Apparent volume of distribution during terminal phase in Sprague-Dawley rat plasma at 8 mg/kg administered through oral gavage measured at 5 mins to 24 hrs post dosing by LC/MS analysis; assay type: ADME, organism-based; conditions: read-out: Vz/F; how it was run: as §4
[20] = Cmax in Sprague-Dawley rat plasma at 8 mg/kg administered through oral gavage measured at 5 mins to 24 hrs post dosing by LC/MS analysis; assay type: ADME, organism-based; design: dose 8 mg/kg, route oral; conditions: in vivo; how it was run: as §4
[21] = AUC (0 to t) in Sprague-Dawley rat plasma at 16 mg/kg administered through oral gavage measured at 5 mins to 24 hrs post dosing by LC/MS analysis; assay type: ADME, organism-based; design: time lower 0.083 hr, dose 16 mg/kg, time upper 24 hr, route oral; how it was run: as §4
[22] = AUMC (0 to t) in Sprague-Dawley rat plasma at 16 mg/kg administered through oral gavage measured at 5 mins to 24 hrs post dosing by LC/MS analysis; assay type: ADME, organism-based; conditions: in vivo; how it was run: as §4
Mus musculus = experiment: Acute toxicity in Kunming mouse assessed as increase in body weight at 2000 mg/kg, ig after 1 week; assay type: organism-based; conditions: in vivo, po, 168 h
How it was run: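 Kunming mice (18−22 g), fasted 12 h, then given a single intragastric dose suspended in PEG-400 (100 or 200 mg·mL−1 for 1000 or 2000 mg·kg−1). Six mice per dose group, half male and half female. Deaths and body-weight gain followed for 1 week.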

Question: For `Cc1cc(C#N)cc(C)c1Oc1nc(NC2CCN(Cc3ccc(S(N)(=O)=O)cc3)CC2)nc2ccsc12`, which selectivity ratio [1] is on record?
Answer: > 67400

Question: What about the IC50 [2] of the same compound?
Answer: 300 nM

Question: And the EC50 [3]?
Answer: ≥ 228000 nM

Question: What about the EC50 [4] of the same compound?
Answer: 3 nM

Question: And the selectivity ratio [5]?
Answer: > 78100

Question: And the selectivity ratio [6]?
Answer: > 75800

Question: What about the selectivity ratio [7] of the same compound?
Answer: > 78100

Question: And the “Ratio EC50” value [8]?
Answer: 5

Question: What about the “Ratio EC50” value [9] of the same compound?
Answer: 5

Question: What about the “Ratio EC50” value [10] of the same compound?
Answer: <3

Question: And the “Ratio EC50” value [11]?
Answer: <3

Question: And the “Ratio EC50” value [12]?
Answer: <3

Question: What about the “Ratio EC50” value [13] of the same compound?
Answer: <3

Question: What about the IC50 [14] of the same compound?
Answer: 360 nM

Question: And the Ratio IC50 [15]?
Answer: 1.2

Question: What about the AUMCt [16] of the same compound?
Answer: 5690.8 ug/L.hr

Question: What about the AUMC [17] of the same compound?
Answer: 6474.1 ug/L.hr

Question: And the MRT last [18]?
Answer: 3.44 h

Question: What about the Vd/F [19] of the same compound?
Answer: 38.2 L/kg

Question: And the Cmax [20]?
Answer: 415 ng/mL

Question: What about the AUC(0-t) [21] of the same compound?
Answer: 1670 ng·h/mL

Question: And the AUMCt [22]?
Answer: 5458.8 ug/L.hr

Question: What about the Activity (Mus musculus) of the same compound?
Answer: Non-Toxic
